Experimental data taken from ChEMBL document CHEMBL1133771, “Synthesis and pharmacological evaluation of new pyrazolidine-3, 5-diones as AT(1) angiotensin II receptor antagonists” (J Med Chem, 2000).

Tests used:
[1] = molecular target: T1, Type-1 angiotensin II receptor (Homo sapiens, UniProt P30556); assay: Binding affinity against AT1 in human hepatoma cell line, PLC-PRF-5
T1 sequence (P30556 whole entry): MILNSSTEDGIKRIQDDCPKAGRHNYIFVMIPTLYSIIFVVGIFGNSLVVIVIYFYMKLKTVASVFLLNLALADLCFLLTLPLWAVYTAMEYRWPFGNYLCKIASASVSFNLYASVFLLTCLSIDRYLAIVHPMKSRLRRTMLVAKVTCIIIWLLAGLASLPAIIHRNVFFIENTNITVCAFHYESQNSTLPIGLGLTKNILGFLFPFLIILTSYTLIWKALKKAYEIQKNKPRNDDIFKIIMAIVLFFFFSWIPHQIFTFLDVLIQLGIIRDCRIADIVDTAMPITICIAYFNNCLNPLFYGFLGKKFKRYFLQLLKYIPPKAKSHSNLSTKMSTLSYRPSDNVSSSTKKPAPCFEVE
In short: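 Crude membranes from PLC-PRF human hepatoma cells were prepared by lysis in ice-cold Tris/HCl 50 mM, MgCl2 2 mM, pH 7.4, then spun at 30000g. 100 µg protein was incubated 1 h at 25 °C with 3 nM [3H]AII. Nonspecific binding was taken with 1 µM losartan. Compounds were tested at 10-10–10-5 M, with filtration and scintillation counting.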

[2] = (§1) In vitro antagonist activity, Inhibition of angiotensin II (50 nM) mediated increase in cytosolic [Ca2+] conc. in PLC-PRF-5 cells; assay type: functional, cell-based; details: Homo sapiens
In short: (§2)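 PLC-PRF-5 cells were preincubated with compound, then stimulated with 50 nM angiotensin II. The rise in intracellular cytosolic Ca2+ concentration was measured, and inhibition of that rise is given as IC50.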

Angiotensin II receptor = molecular target: T2, Angiotensin II receptor (Homo sapiens, UniProt P30556+P50052); assay: as §1; assay type: functional, cell-based; in short: as §2
T2 sequence (P30556 whole entry): T1 sequence (P30556 whole entry)
T2 sequence (P50052 whole entry): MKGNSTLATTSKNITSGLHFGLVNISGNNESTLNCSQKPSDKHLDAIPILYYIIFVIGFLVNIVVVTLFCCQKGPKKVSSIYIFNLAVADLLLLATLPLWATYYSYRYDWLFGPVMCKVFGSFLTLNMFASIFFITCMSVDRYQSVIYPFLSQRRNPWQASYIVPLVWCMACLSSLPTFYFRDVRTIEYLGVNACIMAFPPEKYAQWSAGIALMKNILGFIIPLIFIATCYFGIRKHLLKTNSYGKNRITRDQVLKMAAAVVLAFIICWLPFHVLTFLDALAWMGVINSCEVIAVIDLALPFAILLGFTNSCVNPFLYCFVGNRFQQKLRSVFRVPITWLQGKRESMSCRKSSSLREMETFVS

CCCCN1C(=O)C(C)(CCCC)C(=O)N1Cc1ccc(-c2ccccc2S(=O)(=O)NC(=O)c2ccccc2)cc1 (configuration not stated)
Ki [1]: 32 nM | IC50 [2]: 33 nM

CCCCN1C(=O)C2(CCCC2)C(=O)N1Cc1ccc(-c2ccccc2-c2nn[nH]n2)cc1
Ki [1]: 25 nM | IC50 (Angiotensin II receptor): 22 nM

CCCCN1C(=O)C2(CCCC2)C(=O)N1Cc1ccc(-c2ccccc2S(=O)(=O)NC(=O)NC2CCCCC2)cc1
Ki [1]: 32 nM | IC50 (Angiotensin II receptor): 38 nM

O=C1N(Cc2ccccc2)N(Cc2ccc(-c3ccccc3-c3nn[nH]n3)cc2)C(=O)C12CCCC2
Ki [1]: 402 nM

CCCCN1C(=O)C2(CCCC2)C(=O)N1Cc1ccc(-c2ccccc2C#N)cc1
Ki [1]: > 10000 nM

CCCCN1C(=O)C2(CCCC2)C(=O)N1Cc1ccc(-c2ccccc2S(=O)(=O)NC(C)(C)C)cc1
Ki [1]: > 10000 nM

CCCCN1C(=O)C2(CCCC2)C(=O)N1Cc1ccc(NC(=O)c2ccccc2C(=O)O)cc1
Ki [1]: 398 nM

CCCCN1C(=O)C(C)(C)C(=O)N1Cc1ccc(-c2ccccc2S(=O)(=O)NC(=O)c2ccccc2)cc1
Ki [1]: 42 nM | IC50 (Angiotensin II receptor): 26 nM

CCCCN1C(=O)C2(CCCC2)C(=O)N1Cc1ccc(C(=O)Nc2ccccc2C(=O)O)cc1
Ki [1]: 2000 nM

CCCCN1C(=O)C2(CCCC2)C(=O)N1Cc1ccc(-c2ccccc2S(N)(=O)=O)cc1
Ki [1]: > 10000 nM

O=C1N(Cc2ccc(-c3ccccc3-c3nn[nH]n3)cc2)N(c2ccccc2)C(=O)C12CCCC2
IC50 (Angiotensin II receptor): 89 nM

CCCCCN1C(=O)C2(CCCC2)C(=O)N1Cc1ccc(-c2ccccc2S(=O)(=O)NC(=O)c2ccccc2)cc1
Ki [1]: 25 nM | IC50 (Angiotensin II receptor): 28 nM

CCCCN1C(=O)C2(CCCC2)C(=O)N1Cc1ccc(-c2ccccc2)cc1
Ki [1]: > 10000 nM

CCCCC(=O)NS(=O)(=O)c1ccccc1-c1ccc(CN2C(=O)C3(CCCC3)C(=O)N2CCCC)cc1
Ki [1]: 13 nM | IC50 (Angiotensin II receptor): 15 nM

CCCCN1C(=O)C2(CCCC2)C(=O)N1Cc1ccc(-c2ccccc2C(=O)O)cc1
Ki [1]: 3160 nM

Cc1ccc(N2C(=O)C3(CCCC3)C(=O)N2Cc2ccc(-c3ccccc3-c3nn[nH]n3)cc2)cc1
Ki [1]: 381 nM

CCCCN1C(=O)C2(CCCC2)C(=O)N1Cc1ccc(C(=O)Nc2cccc(C(=O)O)c2)cc1
Ki [1]: > 10000 nM

CCCCN1C(=O)C2(CCCC2)C(=O)N1Cc1ccc(-c2ccccc2S(=O)(=O)NC(=O)c2ccccc2)cc1
Ki [1]: 10 nM | IC50 (Angiotensin II receptor): 12 nM

CCCN1C(=O)C2(CCCC2)C(=O)N1Cc1ccc(-c2ccccc2S(=O)(=O)NC(=O)c2ccccc2)cc1
Ki [1]: 40 nM | IC50 (Angiotensin II receptor): 52 nM
